Experimental findings from ChEMBL document CHEMBL3817776, “Discovery and Structure-Activity Relationships of the Neoseptins: A New Class of Toll-like Receptor-4 (TLR4) Agonists” (J Med Chem, 2016) are described below.

SMILES strings stand for the structures. The source made the active and inactive calls. The rule behind the calls is not given here.

For the test, the target named is T1, Toll-like receptor 4 (Mus musculus) (UniProt Q9QUK6).
T1 sequence (whole entry): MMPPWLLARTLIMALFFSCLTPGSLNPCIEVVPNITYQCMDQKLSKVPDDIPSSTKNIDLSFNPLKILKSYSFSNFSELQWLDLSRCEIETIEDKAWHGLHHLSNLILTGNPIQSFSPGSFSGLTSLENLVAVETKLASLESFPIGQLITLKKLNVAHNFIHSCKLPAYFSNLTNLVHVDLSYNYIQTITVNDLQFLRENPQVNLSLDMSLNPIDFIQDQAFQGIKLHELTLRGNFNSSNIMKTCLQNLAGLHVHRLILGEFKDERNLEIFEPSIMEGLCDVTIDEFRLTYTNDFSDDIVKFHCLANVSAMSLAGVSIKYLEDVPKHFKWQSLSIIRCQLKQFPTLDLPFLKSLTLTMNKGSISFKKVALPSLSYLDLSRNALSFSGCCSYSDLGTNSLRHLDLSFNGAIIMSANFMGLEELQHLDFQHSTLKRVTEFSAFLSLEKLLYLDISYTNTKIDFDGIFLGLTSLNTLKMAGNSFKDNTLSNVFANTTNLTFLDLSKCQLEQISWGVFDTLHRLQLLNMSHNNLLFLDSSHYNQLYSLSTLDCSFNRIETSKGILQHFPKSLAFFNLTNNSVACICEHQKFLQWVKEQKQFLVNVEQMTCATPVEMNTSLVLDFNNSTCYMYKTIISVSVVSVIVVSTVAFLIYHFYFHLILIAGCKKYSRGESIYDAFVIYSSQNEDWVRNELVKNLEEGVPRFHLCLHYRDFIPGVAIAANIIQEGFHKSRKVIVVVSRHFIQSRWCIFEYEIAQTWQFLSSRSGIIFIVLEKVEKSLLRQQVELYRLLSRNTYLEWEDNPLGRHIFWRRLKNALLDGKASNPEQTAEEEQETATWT
Briefly: Agonist activity at TLR4 in C57BL/6J mouse macrophages assessed as stimulation of TNFalpha release at 50 uM after 4 hrs by ELISA. Summed up: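 Peritoneal macrophages from wild-type C57BL/6J mice, collected by PBS lavage and cultured in DMEM/10% FBS at 37 °C, 5% CO2. Seeded at 1 × 10^5 cells/well and treated 4 h with compound in DMSO (0.5% final) beside ultra-pure LPS and DMSO controls. Supernatant TNF-α measured by ELISA; mean of triplicates.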
On the technique in general: In an ELISA, binding on a coated surface is turned into a signal by an enzyme label.
In the case of `N[C@@H](Cc1ccccc1)C(=O)Nc1ccc(C(=O)N[C@@H](CCc2ccccc2)C(=O)O)cc1OCCc1ccc(O)cc1`, the outcome was Active.

For the compound `CC(C)(C)OC(=O)[C@H](CCc1ccc(N)cc1)NC(=O)c1ccc(N)c(CCc2ccc(O)cc2)c1`, the outcome was inactive.

Take `CN(C)c1ccc(C(=O)N[C@@H](CCc2ccccc2)C(=O)OC(C)(C)C)cc1CCc1ccc(O)cc1`: the outcome was inactive.

In the case of `Nc1ccc(C(=O)N[C@@H](CCc2ccccc2)C(=O)O)cc1OCCc1ccc(O)cc1`, the result was inactive.

Take `CC(C)(C)OC(=O)[C@H](CCc1ccccc1)NCc1ccc(N)c(CCc2ccc(O)cc2)c1`: the outcome was inactive.

Take `CC(C)(C)OC(=O)[C@H](CCc1ccccc1)NC(=O)c1ccc(N)c(COc2ccc(O)cc2)c1`: the result was Active.

On to `CC(C)(C)OC(=O)[C@H](CCc1ccccc1)NC(=O)c1ccc(N)c(-c2ccc(O)cc2)c1`, for which the outcome was inactive.

With `Nc1ccc(C(=O)N[C@@H](CCc2ccccc2)C(=O)OC23CC4CC(CC(C4)C2)C3)cc1CCc1ccc(O)cc1`, the outcome was inactive.

Consider `CC(C)(C)OC(=O)[C@H](CCc1ccccc1)NC(=O)c1ccc(N)c(CCc2cccc(O)c2)c1`, for which the outcome was Active.

With `CCC(C)(C)OC(=O)[C@H](CCc1ccccc1)NC(=O)c1ccc(N)c(CCc2ccc(O)cc2)c1`, the result was Active.

On to `CC(C)(C)OC(=O)[C@H](CCc1ccc(F)cc1)NC(=O)c1ccc(N)c(CCc2ccc(O)cc2)c1`, for which the result was Active.

Consider `CC(C)(C)OC(=O)[C@H](CCc1ccc(Cl)cc1)NC(=O)c1ccc(N)c(CCc2ccc(O)cc2)c1`, for which the result was inactive.

As to `CC(C)(C)OC(=O)[C@@H](N)Cc1ccccc1`, the result was inactive.

Consider `N[C@@H](Cc1ccc2ccccc2c1)C(=O)Nc1ccc(C(=O)N[C@@H](CCc2ccccc2)C(=O)O)cc1OCCc1ccc(O)cc1`, for which the result was Active.

On to `CC(C)(C)OC(=O)[C@H](CCc1ccccc1)NC(=O)c1ccc(N)c(C#Cc2ccc(O)cc2)c1`, for which the result was inactive.

Take `NC(=O)[C@H](CCc1ccccc1)NC(=O)c1ccc(N)c(CCc2ccc(O)cc2)c1`: the outcome was inactive.

With `CC(C)(C)NC(=O)[C@H](CCc1ccccc1)NC(=O)c1ccc(N)c(CCc2ccc(O)cc2)c1`, the outcome was inactive.

With `CC(C)OC(=O)[C@H](CCc1ccccc1)NC(=O)c1ccc(N)c(CCc2ccc(O)cc2)c1`, the result was inactive.

Take `CC(C)(C)OC(=O)[C@H](CCc1ccccc1)NC(=O)c1ccc(N)c(Nc2ccc(O)cc2)c1`: the result was inactive.

With `CCCCCCCCCNC(=O)[C@H](CCc1ccccc1)NC(=O)c1ccc(N)c(CCc2ccc(O)cc2)c1`, the outcome was inactive.

Consider `Nc1ccc(C(=O)N[C@@H](CCc2ccccc2)C(=O)O)cc1CCc1ccc(O)cc1`, for which the result was inactive.

Consider `CC(C)(C)OC(=O)[C@H](CCc1ccccc1)NC(=O)c1ccc(N)c(CCc2ccccc2O)c1`, for which the result was inactive.

As for `C#CCC(C)(C)OC(=O)[C@H](CCc1ccccc1)NC(=O)c1ccc(N)c(CCc2ccc(O)cc2)c1`, the outcome was inactive.

As to `CC(C)(C)OC(=O)[C@H](CCc1ccccc1)NC(=O)c1cccc(CCc2ccc(O)cc2)c1`, the outcome was inactive.

Turning to `CC(C)(C)OC(=O)[C@H](CCc1ccc(O)cc1)NC(=O)c1ccc(N)c(CCc2ccc(O)cc2)c1`, the result was inactive.

Regarding `CC(C)(C)OC(=O)[C@H](CCCc1ccccc1)NC(=O)c1ccc(N)c(CCc2ccc(O)cc2)c1`, the result was inactive.

As to `CC(C)(C)OC(=O)[C@H](CCc1ccccc1)NC(=O)c1ccc(N)c(Sc2ccc(O)cc2)c1`, the result was inactive.

Regarding `CC(C)(C)OC(=O)[C@H](CCc1ccccc1)NC(=O)c1ccc(N)c(OCCc2cccc(O)c2)c1`, the outcome was Active.

For the compound `CC(C)(C)COC(=O)[C@H](CCc1ccccc1)NC(=O)c1ccc(N)c(CCc2ccc(O)cc2)c1`, the outcome was inactive.
